Test results published in ChEMBL document CHEMBL1129958, “Synthesis and antiviral activity of certain 5'-modified analogs of 2,5,6-trichloro-1-(beta-D-ribofuranosyl)benzimidazole” (J Med Chem, 1997).

Key:
[1] = test system: KB; test: In vitro inhibition of KB (human carcinoma) cell growth.; assay type: functional, cell-based
How it was run: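 KB cells, 3000–5000/well, incubated overnight at 37 °C. Compound added in quadruplicate at six to eight concentrations for 48 h (about two population doublings). Cells fixed in 95% ethanol, stained with 0.1% crystal violet, dye eluted with acidified ethanol and read at 570 nm. IC50 from regression against log concentration.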

[2] = test system: Human alphaherpesvirus 1; test: In vitro antiviral activity against HSV-1 virus in BSC-1 (monkey kidney) cells.; assay type: functional, organism-based; settings: Human alphaherpesvirus 1, BSC-1
How it was run: (§1)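 BSC-1 cells, 10 000/well in MEM(E) with 10% calf serum, incubated overnight at 37 °C. Drug added in quadruplicate together with HSV-1 KOS at 100 PFU/well and incubated 3 days. Read-out by ELISA with HRP-conjugated rabbit anti-HSV-1 and TMB substrate, absorbance at 450 and 570 nm. Percent absorbance reduction against virus-only wells regressed on log concentration for IC50.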

[3] = test system: Human betaherpesvirus 5; test: In vitro antiviral activity against HCMV (Towne strain) in HFF (human fibroblast) cells.; assay type: functional, organism-based; settings: Human betaherpesvirus 5, HFF
How it was run: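 HFF monolayers in 24-well dishes infected with about 100 PFU HCMV/cm2 of cell sheet. After adsorption, compound in growth medium added to duplicate wells at four to eight concentrations. Incubated 7 days at 37 °C, fixed and stained with crystal violet, microscopic plaques counted. Percent plaque reduction against no-drug wells regressed on log concentration to give IC50.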

[4] = test system: HFF; test: Visual cytotoxicity was scored on Human foreskin fibroblasts (HFF cells) at the time of plaque enumeration.; assay type: functional, cell-based
How it was run: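 Stationary HFF cells from the plaque assays, not affected by virus, inspected microscopically for cytotoxicity at the time of plaque counting.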

[5] = test system: L1210; test: Effect of initial screen concentration of 10 uM on the growth of L1210 Murine Leukemia cells
[6] = test system: L1210; test: concentration required to decrease the cell density in the treated cultures to one-half of the control was measured on L1210 murine Leukemia cells (in vitro); c=No significant growth inhibition observed atthe initial screen concentration; assay type: functional, cell-based, Mus musculus
[7] = test system: L1210; test: concentration required to decrease the cell density in the treated cultures to one-half of the control was measured on L1210 murine Leukemia cells (in vitro) (The highest concentration tested); assay type: functional, cell-based; settings: Mus musculus
How it was run: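 L1210 cells, 2000/well, given compound the day after plating and incubated 3 days; cell density read by MTS reduction. Concentration–response in two independent experiments. IC50 is the concentration that halves cell density relative to control, averaged over the two experiments.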

[8] = test system: L1210; test: Effect of initial screen concentration of 1 uM on the growth of L1210 Murine Leukemia cells
[9] = test system: Human alphaherpesvirus 1; test: Antiviral activity was determined against Herpes simplex virus-1 by ELISA test (IC50 not reached at the noted concentration tested); assay type: functional, organism-based; how it was run: as §1
[10] = test system: Human betaherpesvirus 5; test: In vitro reduction in yield of Towne strain of HCMV in HFF (human fibroblast) cells.; assay type: functional; settings: Human betaherpesvirus 5, HFF
How it was run: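 HFF in 96-well plates infected with HCMV Towne at MOI 0.5-1 PFU/cell. After adsorption, compound given in duplicate, serially diluted 1:3 from 100 to 0.14 µM. After 7 days at 37 °C, one freeze-thaw cycle, then progeny titred by 1:3 serial dilution on fresh HFF monolayers with plaque counts. IC90 taken from regression of percent inhibition against log concentration.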

[11] = test system: L1210; test: Effect of initial screen concentration of 100 uM on the growth of L1210 Murine Leukemia cells; assay type: functional, Mus musculus
How it was run: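 L1210 mouse leukemia cells in RPMI 1640 with 10% heat-inactivated horse serum, 2000 cells/well. Compound added the next day and incubated 3 days. Growth read by MTS tetrazolium reduction optical density as percent of control. Screen at 100 µM, or the solubility limit; value is the mean of two or three experiments.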

Row | SMILES | IC50 [1] [µM] | IC50 [2] [µM] | IC50 [3] [µM] | IC50 [4] [µM] | Control [5] [%] | IC50 [6] | IC50 [7] [µM] | Control [8] [%] | IC50 [9] [µM] | IC90 [10] [µM] | Control [11] [%]
1 | CC(=O)OC1C(CI)OC(n2c(Cl)nc3cc(Cl)c(Cl)cc32)C1OC(C)=O (configuration not stated) | 60 | > 100 | 2.7 | 32 | – | – | – | – | – | – | –
2 | CC1(C)OC2C(CN=[N+]=[N-])OC(n3c(Cl)nc4cc(Cl)c(Cl)cc43)C2O1 (configuration not stated) | – | – | 11 | 32 | – | – | – | – | – | – | –
3 | CC(=O)OC1C(CN=[N+]=[N-])OC(n2c(Cl)nc3cc(Cl)c(Cl)cc32)C1OC(C)=O (configuration not stated) | 70 | > 100 | 1.5 | 32 | 110 | No significant growth | – | – | – | – | –
4 | CCOC[C@H]1O[C@@H](n2c(Cl)nc3cc(Cl)c(Cl)cc32)[C@H](OC(C)=O)[C@@H]1OC(C)=O | 60 | > 100 | 4.3 | 33 | 83 | – | > 10 | – | – | – | –
5 | CCCCOC[C@H]1O[C@@H](n2c(Cl)nc3cc(Cl)c(Cl)cc32)[C@H](OC(C)=O)[C@@H]1OC(C)=O | > 100 | > 100 | 21 | 66 | 92 | No significant growth | – | – | – | – | –
6 | COC[C@H]1O[C@@H](n2c(Cl)nc3cc(Cl)c(Cl)cc32)[C@H](OC(C)=O)[C@@H]1OC(C)=O | 80 | – | 2.8 | 26 | – | No significant growth | – | 95 | > 100 | – | –
7 | CC(=O)OC1C(CF)OC(n2c(Cl)nc3cc(Cl)c(Cl)cc32)C1OC(C)=O (configuration not stated) | 100 | > 100 | 0.6 | 32 | 122 | No significant growth | – | – | – | 0.19 | –
8 | CC1(C)OC2C(CCl)OC(n3c(Cl)nc4cc(Cl)c(Cl)cc43)C2O1 (configuration not stated) | 100 | > 100 | 14 | 32 | – | – | – | – | – | – | –
9 | CC(=O)OC1C(CBr)OC(n2c(Cl)nc3cc(Cl)c(Cl)cc32)C1OC(C)=O (configuration not stated) | 60 | > 100 | 2.7 | 32 | – | No significant growth | – | – | – | – | 94
10 | CSCC1OC(n2c(Cl)nc3cc(Cl)c(Cl)cc32)C(OC(C)=O)C1OC(C)=O (configuration not stated) | – | > 100 | 4.8 | 32 | – | – | – | – | – | – | –
11 | CC(=O)OC1C(CCl)OC(n2c(Cl)nc3cc(Cl)c(Cl)cc32)C1OC(C)=O (configuration not stated) | 90 | > 100 | 1.4 | 32 | 96 | No significant growth | – | – | – | 0.31 | –
